Data set [1] is described as follows: Antioxidant activity assessed as […] reduction power at 10 uM after 1 hr by cupric ion reducing antioxidant capacity assay. The format is physicochemical.
The nature of data set [2]: Antioxidant activity assessed as […] reduction power at 1 uM after 1 hr by cupric ion reducing antioxidant capacity assay. The format is physicochemical.
Data set [3] in a line: Antioxidant activity assessed as trolox equivalent of AAPH radical scavenging activity at 10 uM after 2 mins by ORAC-RCoo assay. The class given is physicochemical. The method, boiled down: (§1)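 Peroxyl radical scavenging was measured by the oxygen radical absorbance capacity (ORAC) assay, with Trolox as the positive control. Values are reported as Trolox equivalents (TE).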

A short description of data set [4]: Antioxidant activity assessed as trolox equivalent of AAPH radical scavenging activity at 1 uM after 2 mins by ORAC-RCoo assay. The class given is physicochemical. The method, boiled down:
as §1

Data set [5] in a line: Metal chelating activity of the compound assessed as Cu2+ chelating activity at 10 uM by fluorescence assay relative to control. The class given is physicochemical.
Data set [6] in a line: Inhibition of alpha-glucosidase (unknown origin) using 3 mM p-NPG solution at 50 uM relative to control. Particulars: Rattus norvegicus.

Data on 13 molecules can be found in ChEMBL document CHEMBL3352738, “A new phenylpropanoid and an alkylglycoside from Piper retrofractum leaves with their antioxidant and α-glucosidase inhibitory activity” (Bioorg Med Chem Lett, 2014).

Turning to `CCCCO[C@@H]1O[C@H](CO)[C@@H](O)[C@H](O)[C@H]1O`, the Activity was 1.68 µM in data set [1]; 0.18 µM in data set [2]; 3.64 µM in data set [3]; 0.62 µM in data set [4]; 18.04% in data set [5].

Usually inhibition stands for the drop in the measured response relative to a control, in per cent. `C=CCc1ccc(O)c(O)c1` [HYDROXYCHAVICOL]: the Activity in data set [1] turned out to be 22.77 µM; in data set [2], 1.55 µM; in data set [3], 16.26 µM; in data set [4] it was 2.55 µM; in data set [5] it was 20.48%. This molecule yielded an inhibition in data set [6] of 9.08%.

For the molecule `C=CCc1ccc(O[C@@H]2O[C@H](CO)[C@@H](O)[C@H](O)[C@H]2O)c(O[C@@H]2O[C@H](CO)[C@@H](O)[C@H](O)[C@H]2O)c1`, the Activity in data set [1] stood at 0.65 µM; in data set [2], 0.32 µM; in data set [3], 1.71 µM; in data set [4], 0.17 µM; in data set [5] it was 21.8%. The molecule further yielded an inhibition in data set [6] of 7.02%.

On to `COc1cc(C[C@@H](O)CO)ccc1O[C@@H]1O[C@H](CO)[C@@H](O)[C@H](O)[C@H]1O`, for which the Activity in data set [1] stood at 0.96 µM; in data set [2] it was 0.29 µM; in data set [3] it was 2.88 µM; in data set [4], 0.55 µM; in data set [5], 24.21%. In data set [6], this molecule gave an inhibition of 11.7%.

Take `CCCCC[C@H](C)O[C@@H]1O[C@H](CO[C@@H]2OC[C@@H](O)[C@H](O)[C@H]2O)[C@@H](O)[C@H](O)[C@H]1O`: the Activity in data set [1] stood at 0.59 µM; in data set [2], 0.17 µM; in data set [3], 2.26 µM; in data set [4], 0.48 µM; in data set [5], 20.58%. For the same molecule, the inhibition in data set [6] stood at 8.54%.

For the molecule `OC[C@@]1(O)CO[C@@H](OC[C@H]2O[C@@H](OCc3ccccc3)[C@H](O)[C@@H](O)[C@@H]2O)[C@@H]1O`, the Activity in data set [1] was 0.84 µM; in data set [2] it was 0.46 µM; in data set [3] it was 1.61 µM; in data set [4], 0.15 µM; in data set [5], 19.3%. The inhibition in data set [6] worked out at 7.93%.

On to `CC(C)O[C@@H]1O[C@H](CO[C@@H]2OC[C@@H](O)[C@H](O)[C@H]2O)[C@@H](O)[C@H](O)[C@H]1O`, for which the Activity stood at 0.63 µM in data set [1]; 0.27 µM in data set [2]; 2.13 µM in data set [3]; 0.31 µM in data set [4]; 21.67% in data set [5]. The inhibition in data set [6] was found to be 7.49%.

With `CC(C)O[C@@H]1O[C@H](CO)[C@@H](O)[C@H](O)[C@H]1O`, the Activity in data set [1] turned out to be 0.54 µM; in data set [2], 0.29 µM; in data set [3] it was 1.79 µM; in data set [4] it was 0.22 µM; in data set [5], 20.97%. In addition, the inhibition in data set [6] is 7.31%.

As for `CC1=CC(=O)CC(C)(C)[C@@]1(O)CC[C@@H](C)O[C@@H]1O[C@H](CO)[C@@H](O)[C@H](O)[C@H]1O`, the Activity in data set [1] worked out at 0.34 µM; in data set [2], 0.21 µM; in data set [3] it was 0.92 µM; in data set [4], 0.12 µM; in data set [5], 20.5%. The inhibition in data set [6] is 6.9%.

For the molecule `COc1cc(O[C@@H]2O[C@H](CO)[C@@H](O)[C@H](O)[C@H]2O)ccc1O` [TACHIOSIDE], the Activity in data set [1] was determined as 0.63 µM; in data set [2] it was 0.21 µM; in data set [3], 1.65 µM; in data set [4], 0.21 µM; in data set [5], 21.42%. In data set [6], this molecule came in with an inhibition of 4.6%.

Consider `COc1cc(C[C@@H](O)CO)ccc1O`, for which the Activity in data set [1] came out at 43.82 µM; in data set [2], 9.01 µM; in data set [3], 28.2 µM; in data set [4] it was 3.59 µM; in data set [5] it was 25%.

Regarding `CCCCC[C@H](C)O[C@@H]1O[C@H](CO[C@@H]2OC[C@](O)(CO)[C@H]2O)[C@@H](O)[C@H](O)[C@H]1O`, the Activity in data set [1] is 1.13 µM; in data set [2], 0.34 µM; in data set [3], 3.07 µM; in data set [4] it was 1.04 µM; in data set [5] it was 19.63%. For the same molecule, the inhibition in data set [6] was 8.62%.

Take `OC[C@H]1O[C@@H](OCc2ccccc2)[C@H](O)[C@@H](O)[C@@H]1O`: the Activity came to 0.69 µM in data set [1]; 0.41 µM in data set [2]; 1.83 µM in data set [3]; 0.18 µM in data set [4]; 22.39% in data set [5]. In data set [6], the inhibition stood at 12%.
